The list is not random: actives were taken first. Their share in the collection is about 2.4%.
EP2 modulator: EP2 receptor modulators, cAMP readout, primary screen, cell-based, HTRF cAMP, PGE2 stimulation; EP2-expressing cells, cAMP HTRF FRET, PGE2 co-stimulation; 0.83% of 260,000 active; Prostaglandin E2 receptor EP2 subtype (Homo sapiens), P43116; induction, % at 25 µM;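 active = compounds whose cAMP rise, as percent of the full-agonist control response, exceeds 60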;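 note: rat C6 glioma line stably carrying human EP2 under a CMV promoter; the protocol text gives 20 µM as final concentration; 100% = response of wells given 1 µM PGE2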
Target sequence (P43116 whole entry, looked up): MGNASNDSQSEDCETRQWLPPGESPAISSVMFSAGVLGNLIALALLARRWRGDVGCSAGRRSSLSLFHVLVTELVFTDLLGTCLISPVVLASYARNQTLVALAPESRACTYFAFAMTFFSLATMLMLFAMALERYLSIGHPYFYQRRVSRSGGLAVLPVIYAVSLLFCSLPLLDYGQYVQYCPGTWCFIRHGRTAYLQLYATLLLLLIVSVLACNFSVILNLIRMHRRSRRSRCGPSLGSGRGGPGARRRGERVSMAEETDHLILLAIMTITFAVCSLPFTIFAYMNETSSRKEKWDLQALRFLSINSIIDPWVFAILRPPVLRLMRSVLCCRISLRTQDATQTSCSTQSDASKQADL
HMGR II inh: inhibitors of E. faecalis class II HMGR, primary screen, biochemical, Enterococcus faecalis; HMG-CoA reductase (Enterococcus faecalis, mvaE); AID 1066, 2008; 0.41% of 190,000 active; inhibition, % at 10 µM; purified E. faecalis HMGR, NADPH absorbance 340 nm kinetic;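 active = inhibition above a set limit, the median over all tested compounds plus 3 SD, cut at about 9.5% in these data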;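 note: enzyme runs in reverse so mevalonate oxidation gives rising NADPH absorbance; 0% = complete reaction with DMSO and 100% = background rate lacking mevalonate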
Tb hexokinase: Trypanosoma brucei hexokinase 1 inhibitors, primary screen, biochemical, G6PDH-coupled NADH absorbance, MLSCN library; 0.11% of 220,000 active; inhibition, % at 10 µM; hexokinase 1 [Trypanosoma brucei]; recombinant TbHK1, G6PDH-coupled NADH A340;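 active = inhibition of 50% or more in the single-dose primary screen; inactive = inhibition below 50%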
b-catenin transl: modulators of beta-catenin nuclear translocation, primary screen, imaging, HeLa cells, immunofluorescence, high-content | 0.3% of 190,000 active | nuclear translocation activity, % at 5 µM;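 active = nuclear translocation activity above 50% at 5 µM, with a well cell count of 50 or more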;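 note: per-cell ratio of nuclear to cytoplasmic median beta-catenin stain intensity; plate controls were DMSO negative control for no effect and GSK-3 inhibitor IX positive control for full effect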
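Read-out: Nuclear/cytoplasmic beta-catenin signal ratio, % activation | Assay system: Human HeLa cell line | Times: 24 h compound exposure at 37°C, 5% CO2 | Signal: Fluorescence imaging of beta-catenin antibody stain plus DAPI | Dosing: 5 µM primary, 0.02–20 µM confirmation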
MT stabilize HCS: microtubule stabilizers in HeLa cells, primary screen, imaging, high-content imaging; HeLa tubulin immunostaining HCS, 24 h; share of cells brighter than vehicle mean+2SD; % tubulin-high responders, % at 10 µM; 0.83% of 200,000 active;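 active = plate Z-score above 3 for both tubulin-high and condensed-nucleus cell shares, with cell loss under 80%, at 10 µM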;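 note: anti alpha tubulin signal scored within the nucleus-defined area of each cell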
EP2 antag: human EP2 receptor antagonists, primary screen, TR-FRET cAMP, C6 glioma cells | 0.52% of 260,000 active | C6 glioma cells expressing human EP2; cells stimulated with saturating PGE2 | inhibition, % at 25 µM | AID 1422, 2008 | Prostaglandin E2 receptor EP2 subtype (Homo sapiens), P43116;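 active = percent inhibition above 40 after rounding to a whole number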;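 note: rat C6 glioma host cells with rolipram phosphodiesterase inhibitor present; the protocol text gives 20 µM as final concentration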
EP2 cAMP induct: cAMP induction in EP2, EP4, beta2-AR and parental cells, confirmation, counter-screen for EP2 modulator project, cell-based, five parallel assays, C6 glioma, HEK293; shares compounds with EP2 modulator; cAMP HTRF induction; plus low (about EC15) PGE2 agonist; calls only at 20 µM (by protocol); 47% of 1,300 active; AID 1080, 2008;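 active = cAMP induction above 50% in the main assay while under 30% in all four parallel counter assays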;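 note: rat C6 glioma cells stably expressing human EP2 receptor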
An asterisk follows results filed as active; i = inactive; . = not tested or not shown; + = active, no number.

SMILES	EP2 modulator	HMGR II inh	Tb hexokinase	b-catenin transl	MT stabilize HCS	EP2 antag	EP2 cAMP induct
CC1=C/C(=C(/c2ccc(O)c(C)c2)c2ccccc2C(=O)O)C=CC1=O	51	.	.	.	.	5	i
O=C(CSc1nc2ccccc2o1)Nc1cc(C(F)(F)F)ccc1N1CCOCC1	80*	-1	-1	0	2	17	+
CCC(=O)Nc1ccc(NC(=O)CSc2nnnn2-c2cccc(OC)c2)cc1	-73	.	.	.	.	10	.
CC(Oc1ccccc1)C(=O)NC1C(=O)N2C1SC(C)(C)C2C(=O)O (stereo not given)	-5	5	-1	1	4	7	.
O=C(c1ccc(Br)o1)N(Cc1ccccc1)Cc1ccccc1	54	-9	7	.	3	.	+
O=C1/C(=C/c2cccnc2)SC(=NCc2ccccc2)N1Cc1ccccc1	66*	-1	6	2	3	1	+
Cc1ccc2[nH]c(=O)c(CN(Cc3ccco3)Cc3nnnn3C3CCCCC3)cc2c1	52	.	.	.	.	5	.
O=C(Cn1ncc2cccn2c1=O)NC(c1ccccc1)c1ccccc1	7	.	.	.	.	8	.
COc1ccccc1/C=C/C(=O)OCC(=O)Nc1ccccc1Sc1ccccc1	71*	11*	7	-1	2	8	+
COc1ccc(CCNC(=O)c2cc(-c3ccccc3OC)on2)cc1OC	-10	0	-2	-1	2	1	.
CC(Nc1nc(-c2ccccc2)nc2ccccc12)c1ccccc1 (stereo not given)	38	1	-2	-4	6	6	.
CCOC(=O)c1sc(NC(=O)CN2CCCC2)c(C(=O)OCC)c1C	37	-8	-20	-3	3	.	.
Cc1cccc(OC(=O)c2sc(Cl)nc2C)c1	68*	1	-14	.	4	13	i
CCOC(=O)c1sc(NC(=O)CCN2CC(C)OC(C)C2)c(C(=O)OCC)c1C (stereo not given)	50	1	-2	.	1	.	i
Cc1ccc(-n2c(SCC(N)=O)nc3c(c2=O)C2(CCCC2)Cc2ccccc2-3)cc1	71*	1	11	0	2	13	i
C=CCSC1=N/C(=C\c2ccc3c(c2)OCO3)C(=O)S1	6	1	23	.	4	11	.
O=C(C1Cc2ccccc2CN1S(=O)(=O)c1cccs1)N1CCCCCC1 (stereo not given)	-9	0	2	-1	3	9	.
CC(C)c1nc2c([nH]1)c(=O)n(C)c(=O)n2C	1	.	-2	3	.	13	.
Cc1ccc2cc(C3C(C#N)=C(N)Oc4c3ccc3cccnc43)c(=O)[nH]c2c1 (stereo not given)	4	1	-12	-1	1	10	.
CCOc1ccccc1-c1nc2c(C(C)(C)C)nn(C)c2c(=O)[nH]1	84*	-6	0	0	1	15	+
COc1cc(NC(=S)NC(=O)c2cc(C)cc(C)c2)ccc1NC(=O)c1cccs1	68*	-4	-13	-1	1	13	i
CNc1ncc(C(=O)c2ccc(-c3ccccc3)cc2)s1	6	.	-10	0	.	4	.
COc1ccccc1C1c2[nH]c3ccccc3c2CCN1Cc1cnc(C)s1 (stereo not given)	80*	-3	-3	0	3	8	+
COC(=O)c1c(NC(C)=O)sc2c1CCCC2	5	4	-9	-5	2	13	.
COc1ccc(C(=O)c2cnc3ccccc3c2-c2ccccc2)cc1	92*	-6	3	-1	5	7	+

Screening data as filed in PubChem.
